Results on two compounds are retold here after ChEMBL document CHEMBL3596154, “Discovery of biaryl carboxylamides as potent RORγ inverse agonists” (Bioorg Med Chem Lett, 2015).

Series [1] deals with Rattus norvegicus. As to the kind of experiment: Clearance in rat at 2 mg/kg, iv relative to hepatic blood flow. Type of series: ADME, organism-based, Liver. The following applies: in vivo. In short, it runs like this:
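Rats given 2.0 mg/kg iv in SPEW vehicle. Clearance is expressed as % of hepatic blood flow (%Qh).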

Series [2] can be described thus: Apparent permeability from basolateral to apical side in human Caco2 cells. The following applies: Caco-2. Type of series: ADME, cell-based. Background: Caco-2 monolayers are a common model of the intestinal barrier.
Series [3] is described as follows: Clearance in human hepatocytes relative to hepatic blood flow. Type of series: ADME, cell-based, Liver, Hepatocyte. The following applies: read-out: CLH.
The nature of series [4]: Apparent permeability from apical to basolateral side in human Caco2 cells. Type of series: ADME, cell-based. The following applies: Caco-2.
A short description of series [5]: Cmax in rat at 10 mg/kg, po. Further details: dose 10 mg/kg, route oral; call rule not given here. Type of series: ADME, organism-based. The following applies: in vivo.
Series [6] can be described thus: Cmax in rat at 2 mg/kg, iv. Type of series: ADME, organism-based. Set-up: dose 2 mg/kg, route intravenous. The following applies: in vivo. A digest of the protocol: (§1)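 Rats dosed at 2.0 mg/kg intravenously in SPEW vehicle. Plasma exposure profiled for T1/2 and Cmax.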
Series [7] is described as follows: Half life in rat at 2 mg/kg, iv. Type of series: ADME, organism-based. The following applies: in vivo. A digest of the protocol: as §1
Series [8] in a line: Inhibition of CYP450 (unknown origin). Type of series: ADME. The following applies: human.
Series [9] in a line: Clearance in rat hepatocytes relative to hepatic blood flow. Type of series: ADME, cell-based, Liver, Hepatocyte. The following applies: read-out: CLH.
Series [10] can be described thus: AUC (infinity) in rat at 2 mg/kg, iv. Type of series: ADME, organism-based. Set-up: dose 2 mg/kg, time infinity, route intravenous. The following applies: in vivo. A digest of the protocol:
(§2)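 Rat PK; iv dosing at 2.0 mg/Kg in SPEW vehicle, oral dosing at 10 mg/Kg in 0.1% CMC-0.2%Tween; AUCinf reported in ng*hr/mL.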

Series [11] in a line: AUC (infinity) in rat at 10 mg/kg, po. Type of series: ADME, organism-based. Further details: dose 10 mg/kg, route oral, time infinity. The following applies: in vivo. In short, it runs like this: as §2
Series [12] in a line: Oral bioavailability in rat at 10 mg/kg. Type of series: ADME, organism-based. The following applies: in vivo.
In series [13] the target is T1, Nuclear receptor ROR-gamma (Homo sapiens, UniProt P51449).
T1 sequence (P51449 whole entry): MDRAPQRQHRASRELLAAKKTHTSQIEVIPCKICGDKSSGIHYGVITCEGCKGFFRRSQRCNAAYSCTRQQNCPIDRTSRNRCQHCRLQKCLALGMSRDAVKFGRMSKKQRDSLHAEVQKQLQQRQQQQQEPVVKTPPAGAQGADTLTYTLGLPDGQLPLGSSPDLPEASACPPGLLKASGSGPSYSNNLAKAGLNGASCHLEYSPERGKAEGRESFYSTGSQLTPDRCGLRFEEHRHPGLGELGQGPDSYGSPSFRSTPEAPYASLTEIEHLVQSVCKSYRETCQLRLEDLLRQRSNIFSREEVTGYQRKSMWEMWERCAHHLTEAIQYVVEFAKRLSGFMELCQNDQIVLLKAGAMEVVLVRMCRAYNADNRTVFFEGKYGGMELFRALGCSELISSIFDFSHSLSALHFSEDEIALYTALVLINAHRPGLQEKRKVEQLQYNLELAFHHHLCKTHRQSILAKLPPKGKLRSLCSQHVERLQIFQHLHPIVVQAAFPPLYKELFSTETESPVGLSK
The experiment in a line: Inverse agonist activity at Gal4 DNA binding domain-tagged human RORgammat expressed in HEK293T cells assessed as effect on receptor-mediated transcriptional activity by luciferase reporter gene assay. Type of series: functional, cell-based, HEK-293T. A digest of the protocol: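 293T cells transfected with a Gal4:RORγ luciferase reporter. Cells seeded day 1 and transfected day 2; compound added in assay medium after transfection. Day 3: cells lysed and luminescence read by dual-flash. Dose-response EC50 is the mean of at least two runs.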
In general terms: In a reporter assay the amount or activity of a reporter protein is the signal.

In series [14] the target is T1, Nuclear receptor ROR-gamma. As to the kind of experiment: Inverse agonist activity at human recombinant GST-tagged RORgammat ligand binding domain assessed as effect on receptor-biotin tagged TRAP220 co-activator peptide interaction using 10 nM GST-RORgamma LBD by FRET-based assay. In short, it runs like this: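 Recombinant human GST-RORγ LBD (10 nM) with 40 nM biotin-TRAP220 co-activator peptide, 50 nM SAAPC, 1.5 nM Eu-anti-GST IgG. Buffer: 20 mM Tris-HCl pH 7.0, 60 mM NaCl, 5 mM MgCl2, 1 mM DTT, 0.1% BSA, 1.0% DMSO. FRET read on plate reader. IC50 is the mean of at least two runs.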

In series [15] the target is T2, Nuclear receptor subfamily 1 group I member 2 (Homo sapiens, UniProt O75469).
T2 sequence (O75469 whole entry): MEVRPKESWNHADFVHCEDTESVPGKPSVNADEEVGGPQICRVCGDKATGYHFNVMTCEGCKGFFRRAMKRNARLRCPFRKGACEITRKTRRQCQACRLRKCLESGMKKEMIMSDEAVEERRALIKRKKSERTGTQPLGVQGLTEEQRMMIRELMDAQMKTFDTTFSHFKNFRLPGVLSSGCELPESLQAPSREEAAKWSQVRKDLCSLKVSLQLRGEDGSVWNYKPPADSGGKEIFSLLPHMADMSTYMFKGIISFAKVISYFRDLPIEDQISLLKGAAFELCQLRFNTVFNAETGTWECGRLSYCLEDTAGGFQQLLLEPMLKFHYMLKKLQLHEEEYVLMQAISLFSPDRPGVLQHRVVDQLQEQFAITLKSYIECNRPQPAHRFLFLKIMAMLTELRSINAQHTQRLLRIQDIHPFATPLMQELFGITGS
As to the kind of experiment: Antagonist activity at Gal4 DNA binding domain-tagged human PXR ligand binding domain expressed in HEK293 cells assessed as inhibition of receptor-mediated transcriptional activity by luciferase reporter gene assay. Type of series: cell-based. In short, it runs like this:
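Screened by ChemPartner in HEK293 cells transiently co-transfected with a Gal4DBD-human NR LBD construct and a UAS-Luc reporter. Run in antagonist mode, read as % inhibition at a single concentration. Commercial reference compounds were run alongside in the same assay.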

Series [16] has as its target T3, Nuclear receptor ROR-beta (Homo sapiens, UniProt Q92753).
T3 sequence (Q92753 whole entry): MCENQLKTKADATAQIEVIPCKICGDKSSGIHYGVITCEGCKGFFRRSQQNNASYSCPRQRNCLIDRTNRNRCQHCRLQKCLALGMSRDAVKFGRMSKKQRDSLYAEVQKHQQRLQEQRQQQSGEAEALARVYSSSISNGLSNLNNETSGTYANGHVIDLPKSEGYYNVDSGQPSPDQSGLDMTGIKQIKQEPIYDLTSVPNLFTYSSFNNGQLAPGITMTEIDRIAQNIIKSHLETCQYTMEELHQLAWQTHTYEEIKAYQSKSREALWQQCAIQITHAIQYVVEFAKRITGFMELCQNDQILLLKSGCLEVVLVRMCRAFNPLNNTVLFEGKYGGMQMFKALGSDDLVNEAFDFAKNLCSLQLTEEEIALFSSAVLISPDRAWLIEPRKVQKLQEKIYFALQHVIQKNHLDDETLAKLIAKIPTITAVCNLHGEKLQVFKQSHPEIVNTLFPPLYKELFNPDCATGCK
The experiment in a line: Inverse agonist activity at Gal4 DNA binding domain-tagged human RORbeta expressed in HEK293T cells assessed as effect on receptor-mediated transcriptional activity by luciferase reporter gene assay. Type of series: cell-based, HEK-293T. A digest of the protocol:
(§3)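 Gal4 reporter assay in 293T cells with the same format as the RORγ Gal4 assay, using Gal4DBD:RORαLBD or Gal4DBD:RORβLBD constructs. Transfection, then compound treatment, then lysis and dual-flash luciferase luminescence. Activity measured in dose-response.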

Series [17] deals with T4, Nuclear receptor ROR-alpha (Homo sapiens, UniProt P35398).
T4 sequence (P35398 whole entry): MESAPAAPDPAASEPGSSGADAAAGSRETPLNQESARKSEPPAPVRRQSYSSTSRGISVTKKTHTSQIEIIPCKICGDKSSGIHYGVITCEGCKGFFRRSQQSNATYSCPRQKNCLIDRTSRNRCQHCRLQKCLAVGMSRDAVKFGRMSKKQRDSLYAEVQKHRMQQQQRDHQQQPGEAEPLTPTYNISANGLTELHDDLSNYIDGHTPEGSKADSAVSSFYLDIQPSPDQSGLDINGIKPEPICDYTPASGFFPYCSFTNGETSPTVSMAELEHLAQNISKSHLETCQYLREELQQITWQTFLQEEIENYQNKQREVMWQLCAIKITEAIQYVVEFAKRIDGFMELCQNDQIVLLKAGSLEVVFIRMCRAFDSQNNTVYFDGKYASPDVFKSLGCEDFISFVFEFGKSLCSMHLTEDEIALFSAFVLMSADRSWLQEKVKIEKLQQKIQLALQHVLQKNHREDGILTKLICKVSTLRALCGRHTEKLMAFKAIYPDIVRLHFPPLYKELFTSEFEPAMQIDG
The experiment in a line: Inverse agonist activity at Gal4 DNA binding domain-tagged human RORalpha expressed in HEK293T cells assessed as effect on receptor-mediated transcriptional activity by luciferase reporter gene assay. Type of series: cell-based, HEK-293T. A digest of the protocol:
as §3

Series [18] addresses T2, Nuclear receptor subfamily 1 group I member 2. As to the kind of experiment: Agonist activity at Gal4 DNA binding domain-tagged human PXR ligand binding domain expressed in HEK293 cells assessed as activation of receptor-mediated transcriptional activity by luciferase reporter gene assay. Type of series: cell-based. A digest of the protocol:
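Screened by ChemPartner as a cell-based transient co-transfection reporter assay in HEK293 cells, using a Gal4DBD-human NR LBD construct with UAS-Luc. Run in agonist mode, read as % activation at a single concentration. Commercial reference compounds were profiled in the same assay for validation.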

One may read the Papp B→A as the apparent permeability from the basolateral to the apical side of a cell layer. By Papp A→B is commonly meant how fast a substance crosses the layer from the apical side. A word on the Cmax: it is the peak of the concentration-time curve. By half-life is commonly meant how long it takes for the measured level to halve. As usually defined, the AUC(0-inf) is total exposure, with the tail of the curve extrapolated. In general, bioavailability refers to the share of a dose that reaches the circulation, judged against a reference dose that is usually intravenous. Low values mean poor availability, high ones good availability. As a reminder, the EC50 is the concentration giving half of the maximal effect. In general, IC50 refers to the concentration that inhibits the measured activity by half. As for `CN(C(=O)c1c(F)cccc1Cl)c1ccc(-c2cc(C(N)=O)ccc2Cl)cc1OCC(F)(F)F`, the CLH in series [1] is 54%. In addition, the basolateral-to-apical permeability (Papp B→A) in series [2] turned out to be 35.3 ×10⁻⁶ cm/s. The results for the hepatic extraction ratio in series [3] and in [9] were 0.88 and 0.83, respectively. Besides, the Papp A→B in series [4] came to 32.2 ×10⁻⁶ cm/s. The results for the Cmax in series [5] and in series [6] were 1010 ng/mL and 2350 ng/mL, respectively. The half-life in series [7] was 1.3 h. In addition, in [8], the “inhibition (INH)” value was “Not Active”. For the same compound, the AUC(0-inf) in [10] amounted to 1130 ng·h/mL; in [11], 1550 ng·h/mL. This compound displayed a bioavailability in [12] of 28%. For the same compound, the concentration for a half-maximal effect (EC50) in series [13] was determined as 0.093 µM. For the same compound, the IC50 in series [14] is 0.011 µM.

On to `[2H]C([2H])([2H])N(C(=O)c1c(F)cccc1Cl)c1ccc(-c2cc(C(N)=O)ccc2Cl)cc1OCC(F)(F)F`, for which the CLH in series [1] stood at 40%. Besides, the hepatic extraction ratio in series [3] is 0.51; in series [9], 0.65. In addition, the results for the Cmax in [5] and in series [6] were 1210 ng/mL and 2740 ng/mL, respectively. Besides, the half-life in series [7] was 9.6 h. For the same compound, the “inhibition (INH)” value in series [15] is less than 50%. Further, the EC50 in series [16] stood at 1.93 µM; in series [17] it was 8.36 µM. The AUC(0-inf) in series [10] is 1540 ng·h/mL; in series [11], 3130 ng·h/mL. The bioavailability in [12] was 41%. Moreover, in series [18], the Activity was less than 50%.
